Data on ten molecules can be found in PMC6142812 (Bioorganic & medicinal chemistry letters, 2018).

Some results are limits rather than exact numbers.

The target of data set [1] is rat mGlu5 (Rattus norvegicus, UniProt P31424). The data set is described as follows: Calcium mobilization rat mGlu5 functional assay. Format: cell-based. Conditions: for fold more active than 11: mGlu5 potency relative to compound 11; for mGlu5 pIC50 (±SEM): rat mGlu5 in HEK293A cells, EC80 glutamate, avg. of n ≥ 3.
The test system of data set [2] is other seven mGlu receptors. Conditions: comparators 1 and 2, previously published; cited from earlier work.
The nature of data set [3]: Metabolic stability in human S9 hepatic fractions with and without NADPH. Conditions: for CLHEP (predicted hepatic clearance): QH = 21; for CLint scaled at 1 h: human, liver S9 hepatic fractions, CLINT (intrinsic clearance). Format: in vitro ADME.
Data set [4] can be described thus: Metabolic stability in rat S9 hepatic fractions with and without NADPH. Format: in vitro ADME. The following applies: for CLHEP (predicted hepatic clearance): QH = 70; for CLint scaled at 1 h: rat, liver S9 hepatic fractions, CLINT (intrinsic clearance).
The nature of data set [5]: Stability in rat whole blood at 37 °C. Format: in vitro ADME. Conditions: one hour.
Data set [6] can be described thus: Rat pharmacokinetics study, intravenous dosing. Format: in vivo. The following applies: compound 14; male Sprague-Dawley rats, IV 1.0 mg/kg, n=2. The essentials: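 Single IV dose of 1.0 mg/kg test compound given to male Sprague-Dawley rats (n=2). Half-life, mean residence time, plasma clearance and steady-state volume of distribution were derived for the parent and for its alcohol metabolite.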

Sequence of rat mGlu5 (P31424 21-1203): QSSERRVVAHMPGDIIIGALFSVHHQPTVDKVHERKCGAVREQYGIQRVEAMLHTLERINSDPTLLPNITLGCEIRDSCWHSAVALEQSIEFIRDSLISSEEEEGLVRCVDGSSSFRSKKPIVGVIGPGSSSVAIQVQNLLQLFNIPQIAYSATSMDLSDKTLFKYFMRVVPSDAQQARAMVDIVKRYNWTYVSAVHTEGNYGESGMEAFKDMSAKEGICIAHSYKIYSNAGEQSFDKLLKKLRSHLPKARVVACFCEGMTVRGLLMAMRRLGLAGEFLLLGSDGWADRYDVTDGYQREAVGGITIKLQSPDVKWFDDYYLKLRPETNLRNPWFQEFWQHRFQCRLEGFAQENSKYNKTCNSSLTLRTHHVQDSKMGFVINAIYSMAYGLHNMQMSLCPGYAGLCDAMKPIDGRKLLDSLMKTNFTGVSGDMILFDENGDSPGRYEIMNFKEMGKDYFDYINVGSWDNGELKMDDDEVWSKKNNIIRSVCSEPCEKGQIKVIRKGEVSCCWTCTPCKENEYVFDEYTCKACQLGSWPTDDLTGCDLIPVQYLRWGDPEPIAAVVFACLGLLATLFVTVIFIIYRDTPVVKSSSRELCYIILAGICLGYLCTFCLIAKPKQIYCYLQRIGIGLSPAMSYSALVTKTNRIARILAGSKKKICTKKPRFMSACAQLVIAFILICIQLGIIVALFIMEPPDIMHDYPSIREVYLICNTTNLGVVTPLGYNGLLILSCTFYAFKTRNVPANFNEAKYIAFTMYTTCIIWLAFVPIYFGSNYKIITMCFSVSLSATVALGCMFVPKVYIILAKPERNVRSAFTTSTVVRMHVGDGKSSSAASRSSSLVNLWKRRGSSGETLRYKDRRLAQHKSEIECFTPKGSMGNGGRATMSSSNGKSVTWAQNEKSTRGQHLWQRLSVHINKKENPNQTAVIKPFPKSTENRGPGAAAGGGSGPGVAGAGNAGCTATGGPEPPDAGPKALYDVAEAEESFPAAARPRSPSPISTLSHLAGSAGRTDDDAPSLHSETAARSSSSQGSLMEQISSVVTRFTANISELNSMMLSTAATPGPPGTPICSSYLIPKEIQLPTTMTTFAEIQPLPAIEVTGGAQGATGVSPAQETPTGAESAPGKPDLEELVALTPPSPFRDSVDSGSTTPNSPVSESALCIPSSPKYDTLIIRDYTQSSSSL

Turning to `Cc1cccc(NC(=O)c2cc(C(=O)c3cncnc3)cc3cccnc23)n1` [Compound 12], the “fold more active than 11” value in data set [1] is given as “more than 10 fold”.
As to `O=C(Nc1ccc(F)cn1)c1cc(Oc2cncc(F)c2)cn2ncnc12` [Compound 2], the “selectivity vs. other mGlus” value in data set [2] is on record as more than 500.
On to `Cc1csc(NC(=O)c2cc(C(F)c3cncnc3)cc3cccnc23)n1` (stereo not drawn) [Compound 21], for which the “CLHEP (predicted hepatic clearance)” value in data set [3] (human S9, +NADPH, CLHEP = (QH × CLINT)/(QH + CLINT)) is recorded as 17.3 mL/min/kg; in data set [3] (human S9, −NADPH), 12.6 mL/min/kg; in data set [4] (rat S9, +NADPH, CLHEP = (QH × CLINT)/(QH + CLINT)), 51.8 mL/min/kg; in data set [4] (rat S9, −NADPH) it was 23.2 mL/min/kg. Also, the CLint scaled at 1 h was found to be 98.2 mL/min/kg in data set [3] (human S9, +NADPH); 31.3 mL/min/kg in data set [3] (human S9, −NADPH); 199 mL/min/kg in data set [4] (rat S9, +NADPH); 34.7 mL/min/kg in data set [4] (rat S9, −NADPH).
Consider `N#Cc1ccnc(NC(=O)c2cc(C(F)(F)c3cncnc3)cc3cccnc23)c1` [Compound 35], for which, in data set [1], the “mGlu5 pIC50 (±SEM)” value is given as less than 4.5.
As for `O=C(Nc1ccc(F)cn1)c1cc(Oc2cncc(F)c2)cc2cccnc12` [Compound 3], the “potency versus mGlu5 (in words)” value in data set [1] (compared with compound 2) is “similarly potent”.
For the molecule `COc1ccnc(NC(=O)c2cc(C(F)(F)c3cncnc3)cc3cccnc23)c1` [Compound 34], in data set [1], the “mGlu5 pIC50 (±SEM)” value is reported as less than 4.5.
For the molecule `O=C(c1cncnc1)c1cc(C(=O)Nc2ccc(F)cn2)c2ncccc2c1` [Compound 13], the “fold more active than 11” value in data set [1] was “more than 10 fold”.
As for `O=C(Nc1nc(C2CC2)cs1)c1cc(C(F)(F)c2cncnc2)cc2cccnc12` [Compound 36], the “fold drop in mGlu5 potency” value in data set [1] (relative to compound 27 (methyl to cyclopropyl)) was 3.5 fold.
Regarding `Cc1csc(NC(=O)c2cc(C(=O)c3cncnc3)cc3cccnc23)n1` [Compound 14], the “conversion to metabolite (ketone reduction, alcohol 53)” value in data set [5] is “near complete conversion”. Besides, the “Clp” value in data set [6] is 3430 mL/min/kg.
For the molecule `N#Cc1ccc(NC(=O)c2cc(C(F)(F)c3cncnc3)cc3cccnc23)nc1` [Compound 32], the “mGlu5 pIC50 (±SEM)” value in data set [1] is recorded as less than 4.5.
